Activity calls are given as the source filed them. The calls are words filed in the database; no cut-off is given here.
Tests used:
Bacillus subtilis [1] = test: Induction of ywaC gene expression in Bacillus subtilis at 1 ug/ml by microarray analysis relative to untreated control; format: functional
Outline: (§1)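 B. subtilis cells harvested 10 min after antibiotic addition. Pellets were snap-frozen in liquid nitrogen, then RNA was prepared for microarray hybridization. Fold induction is taken against untreated control cells.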

Bacillus subtilis [2] = test: Induction of mreBH gene expression in Bacillus subtilis at 1 ug/ml by microarray analysis relative to untreated control; format: functional; outline: as §1
Bacillus subtilis [3] = test: Induction of ydaH gene expression in Bacillus subtilis at 1 ug/ml by microarray analysis relative to untreated control; format: functional; outline: as §1
Bacillus subtilis [4] = test: Induction of yqjL gene expression in Bacillus subtilis at 1 ug/ml by microarray analysis relative to untreated control; format: functional; outline: as §1
Bacillus subtilis [5] = test: Induction of bcrC gene expression in Bacillus subtilis at 1 ug/ml by microarray analysis relative to untreated control; format: functional; outline: as §1
Bacillus subtilis [6] = test: Induction of yrhH gene expression in Bacillus subtilis at 1 ug/ml by microarray analysis relative to untreated control; format: functional; outline: as §1
Bacillus subtilis [7] = test: Induction of liaIH gene expression in Bacillus subtilis at 1 ug/ml by microarray analysis relative to untreated control; format: functional; outline: as §1
Bacillus subtilis [8] = test: Induction of gerAAABAC gene expression in Bacillus subtilis at 1 ug/ml by microarray analysis relative to untreated control; format: functional; outline: as §1
Bacillus subtilis [9] = test: Induction of ybeF gene expression in Bacillus subtilis at 1 ug/ml by microarray analysis relative to untreated control; format: functional; outline: as §1
Bacillus subtilis [10] = test: Induction of sigM-yhdLK gene expression in Bacillus subtilis at 1 ug/ml by microarray analysis relative to untreated control; format: functional; outline: as §1
Bacillus subtilis [11] = test: Induction of yjbC-spx gene expression in Bacillus subtilis at 1 ug/ml by microarray analysis relative to untreated control; format: functional; outline: as §1
Bacillus subtilis [12] = test: Induction of sms-yacKL gene expression in Bacillus subtilis at 1 ug/ml by microarray analysis relative to untreated control; format: functional; outline: as §1
Bacillus subtilis [13] = test: Induction of radC gene expression in Bacillus subtilis at 1 ug/ml by microarray analysis relative to untreated control; format: functional; outline: as §1
Bacillus subtilis [14] = test: Induction of ypuA gene expression in Bacillus subtilis at 1 ug/ml by microarray analysis relative to untreated control; format: functional; outline: as §1
Bacillus subtilis [15] = test: Induction of ypbG gene expression in Bacillus subtilis at 1 ug/ml by microarray analysis relative to untreated control; format: functional; outline: as §1
Bacillus subtilis [16] = test: Induction of ypuD gene expression in Bacillus subtilis at 1 ug/ml by microarray analysis relative to untreated control; format: functional; outline: as §1
Bacillus subtilis [17] = test: Induction of ycgRQ gene expression in Bacillus subtilis at 1 ug/ml by microarray analysis relative to untreated control; format: functional; outline: as §1
Bacillus subtilis [18] = test: Induction of yrhIJ gene expression in Bacillus subtilis at 1 ug/ml by microarray analysis relative to untreated control; format: functional; outline: as §1
Bacillus subtilis [19] = test: Induction of sigV-yrhM gene expression in Bacillus subtilis at 1 ug/ml by microarray analysis relative to untreated control; format: functional; outline: as §1
Bacillus subtilis [20] = test: Induction of yfnI gene expression in Bacillus subtilis at 1 ug/ml by microarray analysis relative to untreated control; format: functional; outline: as §1
Bacillus subtilis [21] = test: Induction of yebC gene expression in Bacillus subtilis at 1 ug/ml by microarray analysis relative to untreated control; format: functional; outline: as §1
Bacillus subtilis [22] = test: Induction of yppC gene expression in Bacillus subtilis at 1 ug/ml by microarray analysis relative to untreated control; format: functional; outline: as §1
Bacillus subtilis [23] = test: Induction of ywnJ gene expression in Bacillus subtilis at 1 ug/ml by microarray analysis relative to untreated control; format: functional; outline: as §1
Bacillus subtilis [24] = test: Induction of ywtF gene expression in Bacillus subtilis at 1 ug/ml by microarray analysis relative to untreated control; format: functional; outline: as §1
Bacillus subtilis [25] = test: Induction of pbpI gene expression in Bacillus subtilis at 1 ug/ml by microarray analysis relative to untreated control; format: functional; outline: as §1
Bacillus subtilis [26] = test: Induction of rodA gene expression in Bacillus subtilis at 1 ug/ml by microarray analysis relative to untreated control; format: functional; outline: as §1
Bacillus subtilis [27] = test: Induction of ylxW gene expression in Bacillus subtilis at 1 ug/ml by microarray analysis relative to untreated control; format: functional; outline: as §1
Bacillus subtilis [28] = test: Induction of yoxD gene expression in Bacillus subtilis at 1 ug/ml by microarray analysis relative to untreated control; format: functional; outline: as §1
Bacillus subtilis [29] = test: Induction of yqiG gene expression in Bacillus subtilis at 1 ug/ml by microarray analysis relative to untreated control; format: functional; outline: as §1
Bacillus subtilis [30] = test: Induction of yjbQ gene expression in Bacillus subtilis at 1 ug/ml by microarray analysis relative to untreated control; format: functional; outline: as §1
Bacillus subtilis [31] = test: Induction of sigM gene expression in Bacillus subtilis by real-time RT-PCR; format: functional
Outline: (§2)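 Transcript levels measured by one-step real-time RT-PCR with SYBR green detection. Fold change is given as mean ± standard deviation of two independent experiments.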

Bacillus subtilis [32] = test: Induction of sigV gene expression in Bacillus subtilis by real-time RT-PCR; format: functional; outline: as §2
Bacillus subtilis [33] = test: Induction of sigW gene expression in Bacillus subtilis by real-time RT-PCR; format: functional; outline: as §2
Bacillus subtilis [34] = test: Induction of sigX gene expression in Bacillus subtilis by real-time RT-PCR; format: functional; outline: as §2
Bacillus subtilis [35] = test: Induction of sigY gene expression in Bacillus subtilis by real-time RT-PCR; format: functional; outline: as §2
Bacillus subtilis [36] = test: Induction of sigZ gene expression in Bacillus subtilis by real-time RT-PCR; format: functional; outline: as §2
Bacillus subtilis [37] = test: Induction of ylaC gene expression in Bacillus subtilis by real-time RT-PCR; format: functional; outline: as §2
Bacillus subtilis [38] = test: Induction of liaH gene expression in Bacillus subtilis by real-time RT-PCR; format: functional; outline: as §2
Bacillus subtilis [39] = test: Induction of promoter liaI in Bacillus subtilis at 0.5 to 2 ug/ml; format: functional, organism-based
Outline: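 PliaI promoter activity read by β-galactosidase assay in strain BFS2470 (W168 liaI::pMUTIN). Antibiotic concentrations spanned 4 orders of magnitude.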

CC(C)CCCCCCC/C=C\CC(=O)N[C@@H](CC(N)=O)C(=O)N[C@@H]1C(=O)N2CCCC[C@@H]2C(=O)N[C@@H]([C@H](C)C(=O)O)C(=O)N[C@@H](CC(=O)O)C(=O)NCC(=O)N[C@@H](CC(=O)O)C(=O)NCC(=O)N[C@H]([C@H](C)N)C(=O)N[C@@H](C(C)C)C(=O)N2CCC[C@H]2C(=O)N[C@@H]1C [FRIULIMICIN B]
fold change (FC) (Bacillus subtilis [1]): 8.7
fold change (FC) (Bacillus subtilis [2]): 3.1
fold change (FC) (Bacillus subtilis [3]): 9.1
fold change (FC) (Bacillus subtilis [4]): 8.9
fold change (FC) (Bacillus subtilis [5]): 8.2
fold change (FC) (Bacillus subtilis [6]): 8.5
Activity (Bacillus subtilis [7]): inactive
Activity (Bacillus subtilis [8]): inactive
Activity (Bacillus subtilis [9]): inactive
fold change (FC) (Bacillus subtilis [10]): 7.4
fold change (FC) (Bacillus subtilis [11]): 7.2
fold change (FC) (Bacillus subtilis [12]): 7.1
fold change (FC) (Bacillus subtilis [13]): 6.9
fold change (FC) (Bacillus subtilis [14]): 6.5
fold change (FC) (Bacillus subtilis [15]): 6.4
fold change (FC) (Bacillus subtilis [16]): 6.2
fold change (FC) (Bacillus subtilis [17]): 5.9
fold change (FC) (Bacillus subtilis [18]): 5.7
fold change (FC) (Bacillus subtilis [19]): 5.1
fold change (FC) (Bacillus subtilis [20]): 4.7
fold change (FC) (Bacillus subtilis [21]): 4.1
fold change (FC) (Bacillus subtilis [22]): 4.1
fold change (FC) (Bacillus subtilis [23]): 4.1
fold change (FC) (Bacillus subtilis [24]): 3.9
fold change (FC) (Bacillus subtilis [25]): 3.8
fold change (FC) (Bacillus subtilis [26]): 3.8
fold change (FC) (Bacillus subtilis [27]): 3.5
fold change (FC) (Bacillus subtilis [28]): 3.7
fold change (FC) (Bacillus subtilis [29]): 3.4
fold change (FC) (Bacillus subtilis [30]): 3.4
fold change (FC) (Bacillus subtilis [31]): 8.7
fold change (FC) (Bacillus subtilis [32]): 7.4
fold change (FC) (Bacillus subtilis [33]): 0.9
fold change (FC) (Bacillus subtilis [34]): 0.8
fold change (FC) (Bacillus subtilis [35]): 1.8
fold change (FC) (Bacillus subtilis [36]): 1.2
fold change (FC) (Bacillus subtilis [37]): 2.9
fold change (FC) (Bacillus subtilis [38]): 0.9

CCCCCCCCCC(=O)N[C@@H](Cc1c[nH]c2ccccc12)C(=O)N[C@H](CC(N)=O)C(=O)N[C@@H](CC(=O)O)C(=O)N[C@@H]1C(=O)NCC(=O)N[C@@H](CCCN)C(=O)N[C@@H](CC(=O)O)C(=O)N[C@H](C)C(=O)N[C@@H](CC(=O)O)C(=O)NCC(=O)N[C@H](CO)C(=O)N[C@@H]([C@H](C)CC(=O)O)C(=O)N[C@@H](CC(=O)c2ccccc2N)C(=O)O[C@@H]1C
fold change (FC) (Bacillus subtilis [1]): 4.5
fold change (FC) (Bacillus subtilis [2]): 3.9
fold change (FC) (Bacillus subtilis [3]): 3.3
fold change (FC) (Bacillus subtilis [4]): 3.3
fold change (FC) (Bacillus subtilis [5]): 3.3
fold change (FC) (Bacillus subtilis [6]): 3.1
fold change (FC) (Bacillus subtilis [7]): 429
fold change (FC) (Bacillus subtilis [8]): 15
fold change (FC) (Bacillus subtilis [9]): 4.6
Activity (Bacillus subtilis [10]): inactive
Activity (Bacillus subtilis [11]): inactive
Activity (Bacillus subtilis [12]): inactive
Activity (Bacillus subtilis [13]): inactive
Activity (Bacillus subtilis [14]): inactive
Activity (Bacillus subtilis [15]): inactive
Activity (Bacillus subtilis [16]): inactive
Activity (Bacillus subtilis [17]): inactive
Activity (Bacillus subtilis [18]): inactive
Activity (Bacillus subtilis [19]): inactive
Activity (Bacillus subtilis [20]): inactive
Activity (Bacillus subtilis [21]): inactive
Activity (Bacillus subtilis [22]): inactive
Activity (Bacillus subtilis [23]): inactive
Activity (Bacillus subtilis [24]): inactive
Activity (Bacillus subtilis [25]): inactive
Activity (Bacillus subtilis [26]): inactive
Activity (Bacillus subtilis [27]): inactive
Activity (Bacillus subtilis [28]): inactive
Activity (Bacillus subtilis [29]): inactive
Activity (Bacillus subtilis [30]): inactive
fold change (FC) (Bacillus subtilis [31]): 2.4
fold change (FC) (Bacillus subtilis [32]): 2.4
fold change (FC) (Bacillus subtilis [33]): 1.4
fold change (FC) (Bacillus subtilis [34]): 0.8
fold change (FC) (Bacillus subtilis [35]): 0.9
fold change (FC) (Bacillus subtilis [36]): 1
fold change (FC) (Bacillus subtilis [37]): 1
fold change (FC) (Bacillus subtilis [38]): 1170
Activity (Bacillus subtilis [39]): Active
